Experimental data taken from ChEMBL document CHEMBL1146519, “Acaricidal activity of tonka bean extracts. Synthesis and structure-activity relationships of bioactive derivatives” (J Nat Prod, 2003).

Test system: Dermatophagoides pteronyssinus
Test: Pesticidal activity against Dermatophagoides pteronyssinus after 24 hrs
Format: functional, organism-based
Summary of the method: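 D. pteronyssinus reared on 90% yeast powder/10% beard shavings at 25 °C, 75% RH, dark. Compounds in absolute EtOH dried 24 h on 2 cm2 well bottoms; rims glued. 100 mites per well, 24 h at 25 °C, 75% RH, dark. Dead = no movement when prodded. Abbott-corrected mortality; EC50 by linear regression. Seven 2-fold dilutions, 0.01–0.640 g/m2, triplicate, repeated after one week.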

| SMILES | EC50 |
| --- | --- |
| O=C(OCc1ccccc1)c1cc2ccccc2oc1=O | 0.28 g/m2 |
| O=Cc1cc(C(=O)OCc2ccccc2)ccc1O | 0.242 g/m2 |
| O=C(OCc1ccccc1)c1cc(=O)c2ccccc2o1 | 0.495 g/m2 |
| O=C(OCc1ccccc1)c1cccc(O)c1 | 0.495 g/m2 |
| O=C1CCOc2ccccc21 [CHROMANONE] | 0.07 g/m2 |
| Oc1ccccc1CCCc1ccccc1 [CHALCANE] | 0.31 g/m2 |
| c1ccc(C2CCc3ccccc3O2)cc1 (stereo unspecified) [FLAVANE] | 0.15 g/m2 |
| O=c1ccc2ccc(O)cc2o1 [UMBELLIFERONE] | > 1.5 g/m2 |
| O=C(OCc1ccccc1)c1cccc2oc(=O)ccc12 | 0.495 g/m2 |
| Cc1ccc2oc(=O)ccc2c1 | 0.04 g/m2 |
| O=C(OCc1ccccc1)c1ccc(O)cc1 | 0.495 g/m2 |
| O=C1CC(c2ccccc2)Oc2ccccc21 (stereo unspecified) [FLAVANONE] | 0.09 g/m2 |
| O=c1cc(O)c2ccccc2o1 [4-HYDROXYCOUMARINS] | > 1.5 g/m2 |
| O=C(/C=C/c1ccccc1)OCc1ccccc1 [BENZYL CINNAMATE] | 0.18 g/m2 |
| O=C(OCc1ccccc1)c1ccc(=O)oc1 [BENZYL COUMALATE] | 0.495 g/m2 |
| O=c1cc(-c2ccccc2)oc2ccccc12 [FLAVONE] | 0.5 g/m2 |
| O=C(OCc1ccccc1)c1ccccc1 [BENZYL BENZOATE] | 0.025 g/m2 |
| O=c1ccoc2ccccc12 [CHROMONE] | 0.037 g/m2 |
| O=C(OCc1ccccc1)c1ccccc1O [BENZYL SALICYLATE] | 0.025 g/m2 |
| O=c1ccc2ccccc2o1 [COUMARIN] | 0.032 g/m2 |
| O=C(OCc1ccccc1)c1ccc2oc(=O)ccc2c1 | 0.495 g/m2 |
